The values that follow come from ChEMBL document CHEMBL1152506, “Characterization and synthetic application of a novel beta1,3-galactosyltransferase from Escherichia coli O55:H7” (Bioorg Med Chem, 2009).

Active and inactive are the calls of the source. No cut-off for these calls is given here.

For series [1], the target named is T1, Putative glycosyltransferase (Escherichia coli O55:H7) (UniProt B1B4J9).
T1 sequence (whole entry): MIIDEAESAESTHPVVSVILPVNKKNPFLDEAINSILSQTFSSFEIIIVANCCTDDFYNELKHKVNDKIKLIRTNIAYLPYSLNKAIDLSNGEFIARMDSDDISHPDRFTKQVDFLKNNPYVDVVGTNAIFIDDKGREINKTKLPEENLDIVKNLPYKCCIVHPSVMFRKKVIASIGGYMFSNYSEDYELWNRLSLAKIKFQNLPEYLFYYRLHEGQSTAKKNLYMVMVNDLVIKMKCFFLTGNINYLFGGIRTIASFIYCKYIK
In words: Activity of Escherichia coli O55:H7 glycosyltransferase WbgO relative to GlcNAc. Put shortly:
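GST-fused WbgO made in E. coli BL21(DE3) and purified on glutathione resin. Assayed in 50 µL of 50 mM HEPES pH 7.0 with 5 mM MnCl2, 0.3 mM UDP-Gal plus UDP-[6-3H]Gal (10,000 cpm), 2 mM acceptor and 4 µg enzyme, 37 °C for 1 h. Control omitted the acceptor. Incorporated 3H was read by liquid scintillation counting and expressed relative to GlcNAc.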

Series [2] addresses T1, Putative glycosyltransferase (Escherichia coli O55:H7). As to the kind of experiment: Activity of Escherichia coli O55:H7 glycosyltransferase WbgO. The gist of the method: (§1)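 Apparent kinetics for purified GST-WbgO, using the radioactive UDP-[6-3H]Gal transfer assay with scintillation counting. The acceptor (GlcNAc, GalNAc or lacto-N-triose) was varied at 0.1, 0.2, 0.5, 1 and 2 mM with UDP-Gal fixed at 1 mM. UDP-Gal was varied at 0.1–2 mM with 20 mM GlcNAc. Base buffer was HEPES pH 7.0 with 5 mM MnCl2.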

Substrate in series [3]: CC(=O)N[C@@H]1[C@@H](O)[C@@H](O)[C@@H](CO)O[C@H]1O
In words: (§2) Ratio of Kcat to Km for Escherichia coli O55:H7 glycosyltransferase WbgO by Lineweaver-Burke analysis. The gist of the method: as §1

Substrate in series [4]: CC(=O)N[C@@H]1[C@@H](O)[C@H](O)[C@@H](CO)O[C@H]1O
Described as §2. The gist of the method: as §1

Substrate in series [5]: CC(=O)N[C@H]1[C@H](O[C@H]2[C@@H](O)[C@@H](CO)O[C@@H](O[C@H]3[C@H](O)[C@@H](O)[C@H](O)O[C@@H]3CO)[C@@H]2O)O[C@H](CO)[C@@H](O)[C@@H]1O[C@@H]1O[C@H](CO)[C@H](O)[C@H](O)[C@H]1O
The series is described as §2. Put shortly: as §1

Substrate in series [6]: CC(=O)N[C@@H]1[C@@H](O)[C@@H](O)[C@@H](CO)O[C@H]1O
In words: (§3) Activity of Escherichia coli O55:H7 glycosyltransferase WbgO by Lineweaver-Burke analysis. The gist of the method: as §1

Substrate in series [7]: CC(=O)N[C@@H]1[C@@H](O)[C@H](O)[C@@H](CO)O[C@H]1O
Described as §3. Put shortly: as §1

Substrate in series [8]: CC(=O)N[C@H]1[C@H](O[C@H]2[C@@H](O)[C@@H](CO)O[C@@H](O[C@H]3[C@H](O)[C@@H](O)[C@H](O)O[C@@H]3CO)[C@@H]2O)O[C@H](CO)[C@@H](O)[C@@H]1O[C@@H]1O[C@H](CO)[C@H](O)[C@H](O)[C@H]1O
The series is described as §3. Put shortly:
as §1

As to `CC(=O)N[C@H]1[C@H](Oc2ccc([N+](=O)[O-])cc2)O[C@H](CO)[C@@H](O)[C@@H]1O`, the Activity in series [1] was found to be 73%.

In series [1], `CC(=O)N[C@H]1[C@H](O[C@H]2[C@@H](O)[C@@H](CO)O[C@@H](O[C@H]3[C@H](O)[C@@H](O)[C@H](O)O[C@@H]3CO)[C@@H]2O)O[C@H](CO)[C@H](O)[C@@H]1O` gave an Activity of 16%.

In series [1], `CC(=O)N[C@@H]1[C@@H](O)[C@H](O)[C@@H](CO)O[C@H]1O` gave an Activity of 100%. For the same molecule, the result in series [2] was Active.

With `CC(=O)N[C@@H]1[C@@H](O)[C@@H](O)[C@@H](CO)O[C@H]1O`, the Activity in series [1] is 43%. In addition, the outcome in series [2] was Active.

B1: Putative glycosyltransferase (Escherichia coli O55:H7), B1B4J9 (protein)
chain: T1 sequence (whole entry)
A word on the kcat/Km: it is the second-order rate constant that governs catalysis at low substrate concentration. As usually defined, the Km is the substrate concentration at which the rate is half of its maximum. Usually Vmax stands for the rate approached at saturating substrate. As usually defined, the kcat is the maximal rate divided by the concentration of active sites. With B1, the kcat/Km in series [3] came to 87.2 M⁻¹ s⁻¹; in series [4], 132 M⁻¹ s⁻¹; in series [5] it was 278 M⁻¹ s⁻¹. Further, the values for the Km in series [6], in series [7] and in series [8] were 327 µM, 323 µM and 55 µM, respectively. For the same molecule, the values for the Vmax in series [6], in series [7] and in series [8] were 120 pmol/min, 179 pmol/min and 176 pmol/min, respectively. Further, the kcat in series [6] worked out at 0.0285 s⁻¹; in series [7], 0.0425 s⁻¹; in series [8], 0.0417 s⁻¹.
